Laboratory results: ChEMBL document CHEMBL1126638, “Intracellular delivery of bioactive AZT nucleotides by aryl phosphate derivatives of AZT” (J Med Chem, 1993)

How the values were obtained:
[1] = test system: MT4; test: Anti HIV-2 activity in human lymphocyte MT-4 cell line; type: functional, cell-based
In short: (§1)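 Cells at 5 × 10^5/mL infected with HIV-1 (III_B, stocks from infected MT-4 supernatants) or HIV-2 (ROD) at 100 CCID50 per mL, then mixed with compound dilutions. Giant cell formation recorded microscopically at day 4 (CEM). Viable MT-4 cells counted by trypan blue at day 5. EC50 is the concentration giving 50% protection against viral cytopathicity. Mean of two to four independent experiments.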

[2] = test system: MT4; test: cytotoxic activity in MT-4 cell line; type: functional; conditions: Homo sapiens
In short: (§2)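 Mock-infected MT-4 or CEM cell cultures incubated with compound dilutions in the same format as the antiviral assay. CC50 is the concentration reducing viable cell number (MT-4, trypan blue, day 5) […] by 50%. Mean of two to four independent experiments.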

[3] = test system: CCRF-CEM; test: Anti HIV-2 activity in human lymphocyte CEM/0 cell line; type: functional, cell-based; in short: as §1
[4] = Selective index is the ratio of cytotoxic concentration to effective concentration against MT-4 cell line; type: functional, MT4
In short: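 Selectivity index for HIV-2 in MT-4 cells is the CC50 (mock-infected cultures, trypan blue viable count at day 5) divided by the EC50 (protection of infected cultures from HIV-2 cytopathicity).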

[5] = test system: CCRF-CEM; test: Anti HIV-1 activity in human lymphocyte CEM/0 cell line; type: functional, cell-based; in short: as §1
[6] = test system: CCRF-CEM; test: Antiviral activity in HIV-2 infected CEM cells which are deficient in Thymidine Kinase; type: functional, cell-based; conditions: Homo sapiens; in short: as §1
[7] = EC50 of HIV-2 in CEM/TK versus EC50 of HIV-2 in CEM/0; type: functional
In short: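 Ratio of the HIV-2 EC50 in thymidine kinase-deficient CEM/TK⁻ cells to the HIV-2 EC50 in CEM/O cells. Both values come from the cytopathicity-protection assay.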

[8] = test system: MT4; test: Anti HIV-1 activity in human lymphocyte MT-4 cell line; type: functional, cell-based; in short: as §1
[9] = test system: CCRF-CEM; test: cytotoxic activity in CEM/0 cell line; type: functional; conditions: Homo sapiens; in short: as §2

Row | EC50 [3] | EC50 [5] | EC50 [6] | Compound | EC50 [1] | CC50 [2] | Selectivity index [4] | Ratio [7] | EC50 [8] | CC50 [9]
1 | 230 nM | 97 nM | > 100000 nM | COC(=O)CNP(=O)(OCC1OC(n2cc(C)c(=O)[nH]c2=O)CC1N=[N+]=[N-])Oc1ccccc1 (stereo not drawn) | 200 nM | > 500000 nM | >2500 | > 435 | 160 nM | > 500000 nM
2 | 160 nM | 97 nM | 10000 nM | COC(=O)C(Cc1ccccc1)NP(=O)(OCC1OC(n2cc(C)c(=O)[nH]c2=O)CC1N=[N+]=[N-])Oc1ccccc1 (stereo not drawn) | 110 nM | 208000 nM | 2356 | 62 | 80 nM | 161000 nM
3 | 60 nM | 51 nM | 8000 nM | CCCCCc1ccc(OP(=O)(NC(C)C(=O)OC)OCC2OC(n3cc(C)c(=O)[nH]c3=O)CC2N=[N+]=[N-])cc1 (stereo not drawn) | 74 nM | 7000 nM | 99 | 133 | 103 nM | 9000 nM
4 | 210 nM | 140 nM | 13000 nM | COC(=O)C(NP(=O)(OCC1OC(n2cc(C)c(=O)[nH]c2=O)CC1N=[N+]=[N-])Oc1ccccc1)C(C)C (stereo not drawn) | 87 nM | 205000 nM | 1891 | 62 | 99 nM | 123000 nM

Further lines, the compound ahead of its results:

Row | Compound | EC50 [3] | EC50 [5] | EC50 [6] | EC50 [1] | CC50 [2] | Selectivity index [4] | Ratio [7] | EC50 [8] | CC50 [9]
5 | Cc1cn([C@H]2C[C@H](N=[N+]=[N-])[C@@H](CO)O2)c(=O)[nH]c1=O [ZIDOVUDINE] | 4 nM | 3 nM | > 100000 nM |  | 6000 nM | 2000 | > 28600 | 2 nM | > 500000 nM
6 | CCc1ccc(OP(=O)(NC(C)C(=O)OC)OCC2OC(n3cc(C)c(=O)[nH]c3=O)CC2N=[N+]=[N-])cc1 (stereo not drawn) | 60 nM | 48 nM | 8700 nM | 70 nM | 11000 nM | 153 | 145 | 68 nM | 31700 nM
7 | CCCc1ccc(OP(=O)(NC(C)C(=O)OC)OCC2OC(n3cc(C)c(=O)[nH]c3=O)CC2N=[N+]=[N-])cc1 (stereo not drawn) | 51 nM | 41 nM | 3000 nM | 45 nM | 28000 nM | 631 | 59 | 43 nM | 32700 nM
8 | COC(=O)C(C)NP(=O)(OCC1OC(n2cc(C)c(=O)[nH]c2=O)CC1N=[N+]=[N-])Oc1ccc(OC)cc1 (stereo not drawn) | 65 nM | 57 nM | 9000 nM | 69 nM | 182000 nM | 2638 | 138 | 71 nM | 42600 nM
9 | COC(=O)C(C)NP(=O)(OCC1OC(n2cc(C)c(=O)[nH]c2=O)CC1N=[N+]=[N-])Oc1ccc(C)cc1 (stereo not drawn) | 56 nM | 65 nM | 7000 nM | 53 nM | 27000 nM | 509 | 125 | 51 nM | 43000 nM
10 | COC(=O)[C@H](C)NP(=O)(OC[C@H]1O[C@@H](n2cc(C)c(=O)[nH]c2=O)C[C@@H]1N=[N+]=[N-])Oc1ccccc1 (stereo partly drawn) | 70 nM | 55 nM | 12000 nM | 7 nM | > 50000 nM | >5555 | 171 | 6 nM | 172000 nM
11 | COC(=O)C(C)NP(=O)(OCC1OC(n2cc(C)c(=O)[nH]c2=O)CC1N=[N+]=[N-])Oc1ccc(F)cc1 (stereo not drawn) | 65 nM | 48 nM | 3000 nM | 54 nM | 206000 nM | 3815 | 46 | 41 nM | 128000 nM
